Laboratory results as given in the RNAGym collection of RNA variant scans (doi:10.1101/gad.245936.114).
Variants at the floor of the assay were thinned out.

B1: tRNA (parent)
chain: CUCUCGGUAGCCAAGUUGGUUUAAGGCGCAAGACUUUAAUUUAUCACUACGAAAUCUUGAGAUCGGGCGUUCGACUCGCCCCCGGGAGAUUUUUUCCUCGAGCAA

Variants of: B1
Assay: nonsense suppression (GFP-seq) (ratio to wild type); higher = more function; SUP4oc tRNA, yeast GFP reporter sort-seq
In short: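 Sorted GFP/RFP bins of yeast were each Illumina-sequenced with a phred ≥30 cutoff; the cells held a genome-integrated ochre-suppressor tRNA variant from a library with ~3% random mutations, a galactose-driven GFP ochre reporter, and RFP. Culture was in raffinose/galactose medium containing 80 mg/L adenine. Nonsense suppression, termed GFPSEQ, is the median GFP/RFP of the bins weighted by each variant's estimated cell share per bin, relative to the unmutated parent tRNA, for variants reaching ≥100 reads and ≥30 cells.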
For CUCUCGGUAGCCAACUUGGUUUAAGGCGCAAGUCUUUAAUUUAUCACUACGAAAUCUUGAAAUCGGGCGUUCGACUCGCCCCCGGGAGAUUUUUUCCUCGAGCAA, the nonsense suppression was at most 0.026. CUCUCGGUAGCCAUGUUGGUAUAGGGCGCACGACUUUAAUUUAUCACUACGAAAUGUUGAGAUCGGGCGUUCGACUCGCCCCCGGGAAAUUUUUUCCUCGAGCAA gave a nonsense suppression of at most 0.026. Work on CUCUCGGUAGCCAAAUUGGUUUAAGGCGCAAGACUUUAAUUUAUCACUACGAAAUCUUGAGAUCGGGCGUUCGACCCGCCCCCGGGAGAUUUUUUCCUCGAGCAA yielded a nonsense suppression of 0.0394. CUCUCGGUAGCCAACUUGGUUUGAGGCGCAAGACUUUAAUUUAUCACUACGAAAUCUUGAAAUCGGGCGUUCGACUCGCCCCCGGGAGAUUUUUUCCUCGAGCAA gave a nonsense suppression of at most 0.026. In the case of CUCUCGGUAGCCAAAUUGGUUCAAGGCGCAAGACUUUAAUUUAUCACUACGAAAUCUUGAGAUCGGGCGUUCGACUCGCCCCCGGGAGAUUUUUUCCUCGAGCAA, the nonsense suppression is reported as 0.147. CUCUCGGUAGCCAAAUUGGUUUAAGGCGCAAGACUUUAAUUUAUCACUACGAAAUCUUGAGAUCGGGCGUUCGACUCGCCUCCGGGAGAUUUUUUCCUCGAGCAA showed a nonsense suppression of 0.0386. With CUCUCGGUAGCCAUGUUGGUUUAAGGCGCAAGACUUUAAUUUAUCACUACGAAAUCUUGACAUCGGGCGUUCGACUCGUCCCCGGGAGAUUUUUUCCUCGAGCAA the nonsense suppression was at most 0.026. CUCUCGGUAGCCAUGUUGGUUUAAGGCGCAAGACUUUAAUUUAUCACUACGAAAUCUUGAGAUCGGGCGUUCGACUCGCCCCCGGCAGAUUUUUUCCUCGAGCAA showed a nonsense suppression of at most 0.026. CUCUCGGUAGCCAUGUUGGUUUAAGGCGCAAGACUUUAAUUUAUCACUACGAAAUCUUGAGAUCGGGCGUUCGACUCGCCCCCGGAAGAUUUUUUCCUCGAGCAA gave a nonsense suppression of at most 0.026. CUCUCGGUAGCCAACUUGGUUUAAGGGGCACGACUUUAAUUUAUCACUACGAAAUCUUGAGAUCGGGCGUUCGACUCGCCCCCGGGAGAUUUUUUCCUCGAGCAA gave a nonsense suppression of at most 0.026. CUCUCGGUAGCCAACUUGCUUUAAGGCGCAAGACUUUAAUUUAUCACUACGAAAUCUUGAGAUCGGGCGUUCGACUCGCCCCCGGGAGAUUUUUUCCUCGAGCAA gave a nonsense suppression of at most 0.026. Work on CUCUCGGUAGCCAACUUGGUUUAAGGCGCAAGAAUUUAAUUUAUCACUACGAAAUCUUGAGAUCGGGCGUUCGACUCGCCCGCGGGAGAUUUUUUCCUCGAGCAA yielded a nonsense suppression of 0.816. Work on CUCUCGGUAGCCAUGUUGGUUUAAGACGCAAGACUUUAAUUUAUCACUACGAAAUCAUGAGAUCGGGCGUUCGACUCGCCCCCGGGAGAUUUUUUCCUCGAGCAA yielded a nonsense suppression of at most 0.026. With CUCUCGGUAGCCAACUUGGUUUGAGGCGCAAGACUUUAAUUUAUCACUACGAAAUCUUGAGAUCGAGCGUUCGACUCGCCCCCGGGAGAUUUUUUCCUCGAGCAA the nonsense suppression was at most 0.026. Variant CUCUCGGUAGCCAAAUUGGUUUAAGGCGCAAGACUUUAAUUUAUCACUACGAAAUCCUCAGAUCGGGCGUUCGACUCACCCCCGGGAGAUUUUUUCCUCGAGCAA has a nonsense suppression of at most 0.026. Variant CUCUCGGUAGCCAAAUUGGUUUAAGGCGCAAGACUUUAAUUUAUCACUACGAAAUCUUGAGAUCGGGCGUUCGAAUCGCCCCCGGGAGAUUUUUUCCUCGAGCAA has a nonsense suppression of 0.854. CUCUCGGUAGCCAAAUUGGUUUAAGUCGCAAGACUUUAAUUUAUCACUACGAAAACUUGAGAUCGGGCGUUCGACUCGCCCCCGGGAGAUUUUUUCCUCGAGCAA gave a nonsense suppression of at most 0.026. Work on CUCUCGGUAGCCAAAUUGGUUUAAGGCGCAAGGCUUUAAUUUAUCACUACGAAAUCUUGAGAUCGGGCGUUCGACUCGCCCCCGGGAGAUUUUUUCCUCGAGCAA yielded a nonsense suppression of 0.0395. In the case of CUCUCGGUAGCCAAAUUGGUUUAAGGCGCAAGACUUUAAUUUAUCACUACGAAAUCUUCAGAUCGGGCGUUCGACUCGCCCCCGGGCGAUUUUUUCCUCGAGCAA, the nonsense suppression is reported as at most 0.026. Variant CUCUCGGUAGCCAAAUUGGUUUAAGGCGCAGGACUUUAAUUUAUCACUACGAAAUCUUGAGAUCGGGCGUUCGACUCGCCCCCGGGAGAUUUUUUCCUCGAGCAA has a nonsense suppression of 0.0274. CUCUCGGUAGCCAAAUUGGUUUAAGGCGCAAGACUUUAAUUUAUCACUACGAAAUCUUGAGAUCGGGCGUUCCAGUCGCCCCCGGGAGAUUUUUUCCUCGAGCAA gave a nonsense suppression of at most 0.026. Variant CUCUCGGUAGCCAAAUUGGUUUAGGGCGGAAGACUUUAAUUUAUCACUACGAAAUCUUGCGAUCGGGCGUUCGACUCGCCCCCGGGAGAUUUUUUCCUCGAGCAA has a nonsense suppression of at most 0.026. CUCUCGGUAGCCAAAUUGGUUUAAGUCGCAAGACUUUAAUUUAUCACUACGAAAUCUUGAGAUCGGGCGUUCGACUCGCCCCCGGGAGAUUUUUUCCUCGAGCAA gave a nonsense suppression of at most 0.026. CUCUCGGUAGCCAAAUUGGUUUAAGGCGCAUGACCUUAAUUUAUCACUACGAAAUCUUGAGAUCGGGCGUUCGACGCGCCCCUGGGAGAUUUUUUCCUCGAGCAA gave a nonsense suppression of at most 0.026. CUCUCGGUAGCCAUGUUGGUUUAAGGCGCAACACUUUAAUUUAUCACUACGAAAUCUUGAGAUCGGGCGUUCGACUCGCCCCCGGGAUAUUUUUUCCUCGAGCAA gave a nonsense suppression of at most 0.026. For CUCUCGGUAGCCAACUUGGUUUAAUGCGCAAGACUUUAAUUUAUCACUACGAAAUCUUGAGAUCGGGCGUUCGACUCGCCCCCGGGAGAUUUUUUCCUCGAGCAA, the nonsense suppression was at most 0.026. For CUCUCGGUAGCCAAAAUGGUUUAAGGCGCAAGACUUUAAUUUAUCACUACGAAAUCUUGAGAUCGGGCGUUCGACUCGCCCCCGGGAGAUUUUUUCCUCGAGCAA, the nonsense suppression was 0.0275.
